Test results as given in ChEMBL document CHEMBL1140471, “Inhibitors of NF-kappaB derived from thalidomide” (Bioorg Med Chem Lett, 2007).

Experiment: Inhibition of IL-1-alpha-induced NF-kappaB activation in HeLa cells assessed as blocking of p50/p65 nuclear translocation
Type: cell-based
Details: Homo sapiens
Outline: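 HeLa cells stimulated with IL-1α (5 ng/ml) with or without compound for 30 min, then fixed and immunostained for p65 with Hoechst nuclear counterstain. Plates were scanned by fluorescence imaging microscopy. IC50 = concentration reducing nuclear minus cytoplasmic p65 fluorescence by 50%.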

## COC(=O)c1ccc2c(c1)C(=O)N(c1c(C(C)C)cccc1C(C)C)C2=O
  IC50: > 50 µM

## CC(C)c1cccc(C(C)C)c1N1C(=O)c2ccc(OS(N)(=O)=O)cc2C1=O
  IC50: > 50 µM

## CC(=O)Nc1ccc2c(c1)C(=O)N(c1c(C(C)C)cccc1C(C)C)C2=O
  IC50: > 50 µM

## CC(C)c1ccccc1N1C(=O)c2ccc(O)cc2C1=O
  IC50: > 50 µM

## CC(C)c1cccc(C(C)C)c1N1C(=O)c2ccc(C(=O)O)cc2C1=O
  IC50: > 50 µM

## CC(C)(C)c1ccccc1N1C(=O)c2ccc(O)cc2C1=O
  IC50: > 50 µM

## CCCc1ccccc1N1C(=O)c2ccc(O)cc2C1=O
  IC50: > 50 µM

## O=C1c2ccc(O)cc2C(=O)N1c1c(Br)cccc1Br
  IC50: 0.43 µM

## Cc1ccc2c(c1)C(=O)N(c1c(C(C)C)cccc1C(C)C)C2=O
  IC50: > 50 µM

## O=C1c2ccc(O)cc2C(=O)N1c1c(F)cccc1F
  IC50: > 50 µM

## O=C1c2ccc(O)cc2C(=O)N1c1c(Cl)cccc1Cl
  IC50: > 50 µM

## CC(C)c1cccc(C(C)C)c1N1C(=O)c2ccc(O)cc2C1=O
  IC50: 0.53 µM

## CC(C)c1cccc(C(C)C)c1N1C(=O)c2ccc(Cl)cc2C1=O
  IC50: > 50 µM

## Cc1cccc(C)c1N1C(=O)c2ccc(O)cc2C1=O
  IC50: > 50 µM

## CC(C)c1cccc(C(C)C)c1N1C(=O)c2cccc(O)c2C1=O
  IC50: 4.95 µM

## CCc1cccc(CC)c1N1C(=O)c2ccc(O)cc2C1=O
  IC50: > 50 µM

## CC(C)c1cccc(C(C)C)c1N1C(=O)c2ccccc2C1=O
  IC50: > 50 µM

## CC(C)c1cccc(C(C)C)c1N1C(=O)c2cccc(N)c2C1=O
  IC50: > 50 µM

## CC(C)c1cccc(C(C)C)c1N1C(=O)c2ccc(N)cc2C1=O
  IC50: 29.5 µM

## CC(C)c1cccc(C(C)C)c1N1C(=O)c2cccc([N+](=O)[O-])c2C1=O
  IC50: > 50 µM

## CC(C)c1cccc(C(C)C)c1N1C(=O)c2ccc([N+](=O)[O-])cc2C1=O
  IC50: > 50 µM

## CC(C)(C)c1ccc(S(=O)(=O)/C=C/C#N)cc1 [BAY-11-7085]
  IC50: 0.1 µM

## Nc1cccc2c1C(=O)N(C1CCC(=O)NC1=O)C2=O (centres undefined) [POMALIDOMIDE]
  IC50: 1.27 µM

## O=C1CCC(N2C(=O)c3ccccc3C2=O)C(=O)N1 (centres undefined) [THALIDOMIDE]
  IC50: 2.04 µM
